Screening data deposited in PubChem BioAssay by several laboratories.
Rows were chosen to be rich in hits. Some 11% of all compounds tested hit in one or more screens of this group.
Diaph act CS: compounds boosting diaphorase resazurin reduction – biochemical, uHTS, resorufin fluorescence, counter-screen for diaphorase-coupled primary assays, primary screen; actives 0.005% (n = 190,000); Diaphorase/resazurin coupled assay, 16 min; stronger effect = higher value; 1 = vehicle wells, 0 = NADH-free wells; activation factor at 20 µM; AID 1229, 2008;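 active = diaphorase activity raised at least twofold by the compound at 20 µM; inactive = activation factor below 2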
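Test system: Clostridium kluyveri diaphorase, purified enzyme; input: enzyme 0.07 U/mL final; buffer or medium: 50 mM HEPES pH 7.4 with 4.542 mM MgCl2, 0.005% Tween 20; also added: 0.114 mM NADH and 0.1 mM resazurin, final amounts; schedule: 16 min enzyme reaction, ambient temperature; technique: fluorescence of resorufin, 544 nm excitation, 590 nm emission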
Diaph inh CS: diaphorase inhibitors and chemical oxidizers, primary screen, counter-screen for diaphorase-coupled primary assays, biochemical, uHTS, resorufin fluorescence. diaphorase resazurin-to-resorufin fluorescence, NADH, 16 min; bacterial (C. kluyveri) enzyme, not human. inhibition, % at 20 µM. actives 0.69% (n = 190,000);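 active = primary screen inhibition at 20 µM above a set limit, cut at about 50% in these data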;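 note: plate controls were DMSO with full reaction for no effect and wells lacking NADH for full effect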
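Assay system: diaphorase enzyme from Clostridium kluyveri. Quantity: enzyme working solution with 0.14 U/mL diaphorase. Schedule: reaction incubation of 16 min at room temperature. Technique: resorufin fluorescence, excitation 544 nm, emission 590 nm. Controls: No-NADH positive control and DMSO neutral control.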
WT yeast gro inh: growth inhibition of WT strain, primary screen, mitochondrial fusion inhibitor project, WT and mutant strains, chemical genetic; mitochondrial fusion phenotypic screen; inhibition, % at 10 µM; actives 2.1% (n = 190,000); in the data active = inhibition above about 58%; tested in S. cerevisiae
Lmaj promast: Leishmania major promastigote growth inhibition, primary screen; Leishmania major promastigotes, resazurin fluorescence viability; inhibition, % at 10 µM; actives 9% (n = 200,000); AID 1063, 2008;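 note: promastigotes grown with compound for 44 hours at 28 °C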
G6PDH CS: L. mesenteroides G6PDH inhibitors, counter-screen for G6PDH-coupled screening assays, biochemical, Leuconostoc mesenteroides enzyme | glucose-6-phosphate dehydrogenase [Leuconostoc mesenteroides] | Purified L. mesenteroides G6PDH, diaphorase/resazurin coupled fluorescence, 45 min | inhibition, % at 5 µM | actives 0.12% (n = 200,000)
* = called active by the depositor. Cut-off read from the data, not from the text of the source, unless noted: active = inhibition above about 50%; inactive = the rest.

`Cc1[nH]n(-c2ccccc2)c(=O)c1C(C[N+](=O)[O-])c1ccc(Cl)cc1` (configuration not stated) gave Diaph act CS 0.7, Diaph inh CS 35, WT yeast gro inh 20, Lmaj promast 48 and G6PDH CS 2.
O=[N+]([O-])c1ccccc1/C=N/n1c(C2CCCCC2)n[nH]c1=S was read as Diaph act CS 0.9, Diaph inh CS 12, WT yeast gro inh 58*, Lmaj promast -5 and G6PDH CS 10.
For O=C(O)CCCNC(=O)CCCNC(=O)C(c1ccccc1)c1ccccc1 the results were Diaph act CS 0.9, Diaph inh CS 6, WT yeast gro inh -13, Lmaj promast -8 and G6PDH CS 23.
For CC(=O)NCC(=O)OCC(=O)c1ccc(Cl)cc1 the results were Diaph act CS 1.2, Diaph inh CS -19, WT yeast gro inh 15, Lmaj promast -10 and G6PDH CS 7.
`COCCNC(=O)CSc1nc2cc(OC)c(OC)cc2c(=O)n1Cc1ccc(OC)cc1` gave Diaph act CS 0.9, Diaph inh CS 11, WT yeast gro inh 27, Lmaj promast -1 and G6PDH CS 9.
For O=C(COC(=O)c1ccc([N+](=O)[O-])s1)Nc1ccccc1 the results were Diaph act CS 1, Diaph inh CS 0, WT yeast gro inh 70*, Lmaj promast 38 and G6PDH CS 9.
C/C(=N\NC(=O)c1ccccc1F)c1ccc2c(c1)Nc1ccccc1S2 was read as Diaph act CS 0.9, Diaph inh CS 5, WT yeast gro inh 10, Lmaj promast 41 and G6PDH CS -54.
Cc1ccc(-c2csc3nc[nH]c(=S)c23)cc1 was read as Diaph act CS 0.3, Diaph inh CS 70*, WT yeast gro inh 1, Lmaj promast -6 and G6PDH CS 9.
Screening CCC(=O)Nc1ccc(N2CCN(Cc3ccccc3F)CC2)cc1 returned Diaph act CS 1, Diaph inh CS -5, WT yeast gro inh 7, Lmaj promast -3 and G6PDH CS -4.
For O=[N+]([O-])c1nn(-c2ccc3c(c2)OCCO3)n(O)c1=NC1CCCC1 the results were Diaph act CS 0.9, Diaph inh CS 9, WT yeast gro inh -13, Lmaj promast 18 and G6PDH CS 14.
For Cc1ccc(O)c(C=Nc2ccc3[nH]ncc3c2)c1 the results were Diaph act CS 0.4, Diaph inh CS 61*, WT yeast gro inh -11, Lmaj promast 10 and G6PDH CS 34.
For Cc1ccc(C(=O)CCNc2ccccc2)o1 the results were Diaph act CS 0.9, Diaph inh CS 5, WT yeast gro inh 5, Lmaj promast 94* and G6PDH CS 2.
`O=C(NC1CCCCC1)N(Cc1ccccc1)Cc1ccco1` gave Diaph act CS 0.9, Diaph inh CS 10, WT yeast gro inh 12, Lmaj promast 55* and G6PDH CS 4.
CN(C)CCN(Cc1ccc(Cl)cc1)c1ccccn1 was read as Diaph act CS 1.1, Diaph inh CS -8, WT yeast gro inh -7, Lmaj promast 99* and G6PDH CS 12.
O=C(Nc1cccc(Cl)c1)c1csc(-c2ccccc2)n1 was read as Diaph act CS 1.1, Diaph inh CS -5, WT yeast gro inh 61*, Lmaj promast 0 and G6PDH CS -9.
Screening COCCn1c(SCC(=O)N2CC(=O)Nc3ccccc32)nc2ccccc21 returned Diaph act CS 0.9, Diaph inh CS 10, WT yeast gro inh 2, Lmaj promast 52* and G6PDH CS -4.
Screening O=C(Nc1cccc(NC(=O)c2cccs2)c1)c1ccco1 returned Diaph act CS 1, Diaph inh CS 5, WT yeast gro inh -12, Lmaj promast 72* and G6PDH CS 0.
C=C(C)COc1ccc(-c2nc(N)ncc2-c2ccc(OC)cc2)c(O)c1 was read as Diaph act CS 0.8, Diaph inh CS 18, WT yeast gro inh 84*, Lmaj promast 30 and G6PDH CS -40.
Screening COC(=O)NCC(C)OC(=O)Nc1cccc(Cl)c1 (configuration not stated) returned Diaph act CS 1, Diaph inh CS -5, WT yeast gro inh 1, Lmaj promast 0 and G6PDH CS 5.
For O=C(c1ccc([N+](=O)[O-])cc1)N1CCN(Cc2ccccc2)CC1 the results were Diaph act CS 1, Diaph inh CS -4, WT yeast gro inh -2, Lmaj promast 13 and G6PDH CS 1.
CCN(CC)CCN(C(=O)Cn1nnc(-c2ccc(OC)c(OC)c2)n1)C(C(=O)NC1CCCC1)c1ccc(F)cc1 (configuration not stated) was read as Diaph act CS 1.1, Diaph inh CS -7, WT yeast gro inh -14, Lmaj promast -1 and G6PDH CS 8.
For O=[N+]([O-])c1cccc2ccc(/C=C/c3ccc(Cl)cc3)nc12 the results were Diaph act CS 0.9, Diaph inh CS 11, WT yeast gro inh 24, Lmaj promast -1 and G6PDH CS -25.
Screening CCCOc1ccc(C(=O)C(CN2CCOCC2)c2ccccc2)cc1 (configuration not stated) returned Diaph act CS 0.9, Diaph inh CS 10, WT yeast gro inh 43, Lmaj promast 100* and G6PDH CS -5.
Screening COc1cc(OC)cc(C(=O)NNC(=S)NC2CC2)c1 returned Diaph act CS 0.7, Diaph inh CS 33, WT yeast gro inh -1, Lmaj promast 1 and G6PDH CS 13.
Screening COc1ccc(/C=N/NC(=S)Nc2ccccc2[N+](=O)[O-])cc1O returned Diaph act CS 0.8, Diaph inh CS 16, WT yeast gro inh 38, Lmaj promast 57* and G6PDH CS 10.
For CCn1c(CCNC(=O)c2ccc(OC)cc2)nnc1SCc1ccc(Cl)cc1Cl the results were Diaph act CS 0.8, Diaph inh CS 18, WT yeast gro inh 10, Lmaj promast 91* and G6PDH CS -16.
CN1CCN(/N=C/c2ccc(Br)cc2)CC1 was read as Diaph act CS 1, Diaph inh CS -1, WT yeast gro inh 2, Lmaj promast 4 and G6PDH CS 3.
For CC(=O)N1CCC(N2CCN(Cc3ccc(C)cc3)C(CCO)C2)CC1 (configuration not stated) the results were Diaph act CS 1, Diaph inh CS 3, WT yeast gro inh -21, Lmaj promast 19 and G6PDH CS 2.
